Measurements published in ChEMBL document CHEMBL4382237, “Design, Synthesis, and Biological Evaluation of 2-Nitroimidazopyrazin-one/-es with Antitubercular and Antiparasitic Activity” (J Med Chem, 2018).
Converted amounts (≈) assume the structure as drawn.

What was measured:
Escherichia coli = assay: Antibacterial activity against Escherichia coli ATCC 25922 by broth microdilution assay; format: functional
Outline: (§1)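 Broth microdilution run essentially per an earlier report. MIC taken as the lowest concentration with no visible growth. Replicates typically agreed within one 2-fold dilution. The median MIC is reported, with a range where the median fell between two tested concentrations.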

[1] = test system: Mycobacterium tuberculosis; assay: Antibacterial activity against Mycobacterium tuberculosis H37Rv after 5 days under normoxic condition by resazurin dye-based fluorescence assay; format: functional, organism-based
Outline: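 H37Rv grown in 7H9/ADC/glycerol/Tyloxapol to mid-exponential phase, diluted to OD600 0.001 (~2 x 10^4 CFU/mL) in 7H9S with serially diluted compound. Incubated 5 days at 37 °C, then resazurin and Tween-80 added. Fluorescence (ex 530/em 590 nm) read after 24 h, normalised to no-drug and no-bacteria wells.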

HepG2 = assay: Cytotoxicity against human HepG2 cells after 24 hrs by resazurin dye-based fluorescence assay; format: cell-based; details: hepg2, 24 h
Outline: (§2)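 HEK293 (3000/well) and HepG2 (5000/well) were grown 24 h in DMEM with 10% FBS at 37 °C, 5% CO2. Cells were then exposed 24 h to a dilution series up to 100 µM (0.5% DMSO). 5 µM resazurin was added for 2 h, read at ex 560/em 590. 1% Triton X-100 served as lysis control. CC50 was derived from the curves.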

Giardia intestinalis = assay: Antiparasitic activity against Giardia lamblia WB trophozoites after 24 to 48 hrs by CellTiter-Glo luminescent cell viability assay; details: Giardia duodenalis
Klebsiella pneumoniae = assay: Antibacterial activity against Klebsiella pneumoniae 700603 by broth microdilution assay; format: functional; outline: as §1
Pseudomonas aeruginosa = assay: Antibacterial activity against Pseudomonas aeruginosa ATCC 27853 by broth microdilution assay; format: functional; outline: as §1
Acinetobacter baumannii = assay: Antibacterial activity against Acinetobacter baumannii ATCC 19606 by broth microdilution assay; format: functional; details: ATCC 19606 = CIP 70.34 = JCM 6841; outline: as §1
Candida albicans = assay: Antifungal activity against Candida albicans ATCC 90028 by broth microdilution assay; format: functional; outline: as §1
HEK293 = assay: Cytotoxicity against HEK293 cells after 24 hrs by resazurin dye-based fluorescence assay; format: cell-based; details: human, hek293, 24 h; outline: as §2
Staphylococcus aureus = assay: Antibacterial activity against methicillin-resistant Staphylococcus aureus ATCC […] by broth microdilution assay; format: functional
Cryptococcus neoformans = assay: Antifungal activity against Cryptococcus neoformans H99 ATCC […] broth microdilution assay; format: functional; details: var. grubii H99 ATCC 208821; outline: as §1
[2] = test system: Trypanosoma brucei brucei; assay: Antiparasitic activity against bloodstream form of Trypanosoma brucei brucei strain 427 assessed as inhibition of parasitic growth at 40 uM after 48 hrs by resazurin dye-based assay relative to control; format: functional; details: strain 427, 48 h, read-out: GI
[3] = test system: Mycobacterium tuberculosis; assay: Antibacterial activity against non-replicating Mycobacterium tuberculosis H37Rv after 5 days under hypoxic condition by resazurin dye-based fluorescence assay; format: functional; details: 120 h
Outline: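 Same H37Rv inoculum (OD600 0.001, ~2 x 10^4 CFU/mL) in 7H9S with serially diluted compound. Plates held 5 days at 0.1% oxygen, then resazurin plus Tween-80 added.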

Clostridioides difficile = assay: Antibacterial activity against Clostridium difficile 630 ATCC BAA-1382 by broth microdilution assay; format: functional; outline: as §1
[4] = test system: Mycobacterium tuberculosis; assay: Antibacterial activity against Mycobacterium tuberculosis H37Rv assessed as inhibition of bacterial growth at 32 ug/ml after 5 days under normoxic condition by resazurin dye-based fluorescence assay relative to control; format: functional; details: 120 h, read-out: GI
Entamoeba histolytica = assay: Antiparasitic activity against Entamoeba histolytica HM-1:IMSS trophozoites after 24 to 48 hrs by CellTiter-Glo luminescent cell viability assay; format: functional, organism-based
Outline: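 Axenic trophozoites were kept in TYI-S-33 with penicillin (100 U/mL) and streptomycin (100 µg/mL) and harvested in log phase. 5000 parasites per well were exposed to a final 8-point two-fold series of 0.39–50 µM, from 10 mM DMSO stocks. Plates were incubated 24–48 h at 37 °C under anaerobic conditions. ATP luminescence viability was read in triplicate. Percent inhibition is given at the highest concentration tested.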

physchem [5] = details: water
physchem [6] = details: PBS, pH 7.4
[7] = test system: Trypanosoma brucei brucei; assay: Antiparasitic activity against bloodstream form of Trypanosoma brucei brucei strain 427 after 48 hrs by resazurin dye-based assay; format: functional, organism-based; details: strain 427, 48 h
[8] = Metabolic stability in human liver microsomes assessed as parent compound remaining at 3 uM after 2 hrs by LC-MS/MS analysis
[9] = Metabolic stability in CD-1 mouse liver microsomes assessed as parent compound remaining at 3 uM after 2 hrs by LC-MS/MS analysis
[10] = Metabolic stability in CD-1 mouse plasma assessed as parent compound remaining at 3 uM after 2 hrs by LC-MS/MS analysis
[11] = Metabolic stability in human plasma assessed as parent compound remaining at 3 uM after 2 hrs by LC-MS/MS analysis

Compound	MIC (Escherichia coli) [µg/mL]	MIC [1] [µg/mL]	CC50 (HepG2) [µM]	IC50 (Giardia intestinalis) [µM]	IC50 (Giardia intestinalis; read-out: pIC50 (converted)) [µM]	MIC (Klebsiella pneumoniae) [µg/mL]	MIC (Pseudomonas aeruginosa) [µg/mL]	MIC (Acinetobacter baumannii) [µg/mL]	MIC (Candida albicans) [µg/mL]	CC50 (HEK293) [µM]	MIC (Staphylococcus aureus) [µg/mL]	MIC (Cryptococcus neoformans) [µg/mL]	MIC [3] [µg/mL]	IC50 (Entamoeba histolytica; read-out: IC50) [µM]	IC50 ([7]; read-out: IC50) [µM]	IC50 ([7]; read-out: pIC50 (converted)) [µM]	other results
CC(c1ccc(F)cc1)n1ccn2cc([N+](=O)[O-])nc2c1=O (stereo unspecified)	> 32	0.5 (≈ 1.65 µM)	> 100	2.1	2	> 32	> 32	> 32	> 32	> 100	> 32	> 32	4 to 6.3 (≈ 13.2 to 20.8 µM)	–	–	–	inhibition of growth at 40 µM [2]: 94%
O=C(NO)c1nc([N+](=O)[O-])cn1Cc1ccc(OC(F)(F)F)cc1	–	>32	–	2.7 to 7.5	–	–	–	–	–	–	–	–	> 32	10 to 45	–	–	MIC (Clostridioides difficile): 16 to 64 µg/mL (≈ 46.2 to 185 µM); inhibition of growth at 32 µg/mL [4]: 60 to 75%
O=c1[nH]c(-c2ccccc2)cn2cc([N+](=O)[O-])nc12	–	>32	–	10	10	–	–	–	–	–	–	–	> 32	> 25	0.22	0.2	solubility kinetic at 24 h, 200 µM (physchem [5]): 27 µM (≈ 6.92 µg/mL); IC50 (Entamoeba histolytica; read-out: pIC50 (converted)): > 25.1 µM; solubility kinetic at 24 h, 200 µM (physchem [6]): 17 µM (≈ 4.36 µg/mL)
O=[N+]([O-])c1cn2ccnc(OCc3ccccc3OC(F)(F)F)c2n1	> 32	>32	> 100	12	12.6	> 32	> 32	> 32	> 32	> 100	> 32	> 32	> 32	–	> 40	> 39.8	Stability [8]: 51%; Stability [9]: < 0.5%
O=[N+]([O-])c1cn2ccnc(OCCc3ccc(OC(F)(F)F)cc3)c2n1	> 32	>32	> 100	5.2	5.01	> 32	> 32	> 32	> 32	> 100	> 32	> 32	> 32	7.8	–	–	–
O=c1c2nc([N+](=O)[O-])cn2ccn1Cc1ccccn1	> 32	>32	> 100	14	15.8	> 32	> 32	> 32	> 32	> 100	> 32	> 32	> 32	–	9.7	10	solubility kinetic at 24 h, 200 µM (physchem [5]): 176 µM (≈ 47.7 µg/mL); solubility kinetic at 24 h, 200 µM (physchem [6]): 184 µM (≈ 49.9 µg/mL)
Cc1nc(OCc2ccc(OC(F)(F)F)cc2)c2nc([N+](=O)[O-])cn2c1C	–	>32	–	8.6	7.94	–	–	–	–	–	–	–	> 32	17	10	10	Stability [8]: 44%; IC50 (Entamoeba histolytica; read-out: pIC50 (converted)): 15.8 µM; Stability [10]: > 99%; Stability [11]: > 99%; Stability [9]: < 0.5%
NC(=O)Cn1ccn2cc([N+](=O)[O-])nc2c1=O	> 32	>32	> 100	> 50	> 50.1	> 32	> 32	> 32	> 32	> 100	> 32	> 32	> 32	–	> 40	> 39.8	–
O=C(NCc1ccc(OC(F)(F)F)cc1)c1ncc([N+](=O)[O-])[nH]1	–	>32	–	0.2 to 0.5	–	–	–	–	–	–	–	–	> 32	2.2 to 4.5	–	–	MIC (Clostridioides difficile): 4 to 16 µg/mL (≈ 12.1 to 48.5 µM); inhibition of growth at 32 µg/mL [4]: 60 to 75%
